Laboratory results reported in ChEMBL document CHEMBL1125251, “4'-Hydroxy-3-methoxyflavones with potent antipicornavirus activity” (J Med Chem, 1991).
In brackets after ≈: the same amount, converted by molar mass.

Legend:
Enterovirus C [1] = test: The ratio of the poliovirus viral titer of the virus control (reduction factor) to the viral titer in the presence of the maximal non-toxic dose (RF MNTD); format: functional
In short: (§1)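 Poliovirus type 1 Brunhilde 1A/S3 in Vero monolayers. Serial 10-fold virus dilutions adsorbed 1 h at 37 °C, then serial 2-fold compound dilutions were added. Incubated at 37 °C and scored for CPE by light microscopy, with a 3-day readout. Titer reduction is control/treated TCD50/mL. ED99 is the minimum concentration inhibiting 99% of virus. Virus, cell and compound controls were included.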

Enterovirus C [2] = test: Minimum drug concentration at which 99% of the polio virus is inhibited; format: functional; in short: as §1
[3] = Cytotoxic dose at which 50% growth of normal cells is inhibited; format: cell-based; conditions: chlorocebus sabaeus, Vero cells; read-out: CyD50
In short: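 Cell-growth cytotoxicity in Vero cells or human skin fibroblasts. Serial 2-fold dilutions in M-199 with 6% newborn calf serum were added in quadruplicate to 10⁶ cells and held 6 days at 37 °C. Cells were trypsinized, counted and reseeded with compound, repeated five times. Generation time was calculated per concentration. CyD50 = lowest concentration at least doubling generation time versus untreated cells.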

Enterovirus C [4] = test: Maximal non-toxic dose (MNTD) that shows antiviral activity.; format: functional
In short: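 End-point titration. Poliovirus type 1 Brunhilde was run in Vero cells at 37 °C with a 3-day read. Rhinovirus 15 was run in human skin fibroblasts at 33 °C with a 7-day read. Monolayers got serial 10-fold virus dilutions and adsorbed 1 h at 37 °C, then serial 2-fold compound dilutions (DMSO stock in maintenance medium). CPE was read by light microscopy. RF = control titer (TCD50/mL) / titer at maximal nontoxic dose.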

Enterovirus C [5] = test: Minimal dose which produces titer reduction at 10 ug/mL (mD RF10e3); format: functional
[6] = Therapeutic Index measured as the ratio of CyD50(polio) / ED99(polio) values; format: organism-based; conditions: enterovirus c; read-out: Therapeutic index 99
In short: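 TI99 = CyD50/ED99 for poliovirus. ED99 came from end-point titration in Vero cells at 37 °C over 3 days. CyD50 came from Vero cell growth: 10⁶ cells were given serial 2-fold compound dilutions in quadruplicate for 6 days at 37 °C, then trypsinized, counted and reseeded, repeated five times. Generation time was calculated per concentration.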

Human rhinovirus sp. [7] = test: Minimum drug concentration at which 99% of the rhino virus is inhibited.; format: functional
In short: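 End-point titration with rhinovirus type 15 on human skin fibroblast monolayers. Cells were infected with serial 10-fold virus dilutions and allowed 1 h adsorption at 37 °C. Serial 2-fold compound dilutions were then added and plates incubated at 33 °C. CPE was read daily by light microscopy for at least 1 week, titres as TCD50/mL. ED99 = minimum concentration inhibiting 99% of virus.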

Human rhinovirus sp. [8] = test: Cytotoxic dose at which 50% growth of normal cells is inhibited against rhino virus infection.; format: functional
In short: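 Human skin fibroblasts, 10⁶ cells per flask, given serial 2-fold dilutions in quadruplicate in M-199 with 6% newborn calf serum and held 6 days at 37 °C. Cells were trypsinized, counted in a chamber and reseeded with compound over five repeat cycles. CyD50 = lowest concentration at least doubling cell generation time relative to untreated control.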

SMILES	Reduction factor (Enterovirus C [1])	ED99 (Enterovirus C [2]) [µg/mL]	CC50 [3] [µg/mL]	Max non-toxic dose (Enterovirus C [4]) [µg/mL]	Minimal dose (Enterovirus C [5]) [µg/mL]	selectivity ratio [6]	ED99 (Human rhinovirus sp. [7]) [µg/mL]	CyD50 (Human rhinovirus sp. [8]) [µg/mL]
COc1c(-c2ccc(O)cc2)oc2c(OC)cccc2c1=O	1000000	20	25 (≈ 83.8 µM)	50	2.5	1.25		
COc1ccc(-c2oc3cc(O)cc(O)c3c(=O)c2OC)cc1 [ERMANIN]		5	50 (≈ 159 µM)	10	5	10		
Cc1ccc2c(=O)c(N)c(-c3ccc(O)cc3)oc2c1			10 (≈ 37.4 µM)					
COc1c(-c2ccc(OC(C)=O)c(OC(C)=O)c2)oc2cc(OC(C)=O)cc(OC(C)=O)c2c1=O	1000000			>50	2			
COc1ccc(-c2oc3ccc(OC)cc3c(=O)c2OC)cc1			100 (≈ 320 µM)	50		2	50	100
COc1ccc(-c2oc3cc(C)ccc3c(=O)c2OC)cc1	1			100				
COc1c(-c2ccc(O)cc2)oc2ccc(Cl)cc2c1=O		6	100 (≈ 330 µM)	100	1.5	16.7	<1000	100
Cc1ccc2c(=O)c(Cl)c(-c3ccc(O)cc3)oc2c1			50 (≈ 174 µM)				20	50
COc1cc(O)c2c(=O)c(OC)c(-c3ccc(O)c(OC)c3)oc2c1 [PACHYPODOL]	1000000	2.5	25 (≈ 72.6 µM)	20	0.5	10		
COc1ccc(-c2oc3c(OC)c(OC)c(OC)c(OC)c3c(=O)c2OC)cc1OC [3,5,6,7,8,3',4'-HEPTAMETHOXYFLAVONE]	100000			50	25			
COc1ccc(-c2oc3cc(O)cc(O)c3c(=O)c2OC)cc1OC				50	2.5			
COc1c(-c2ccc(O)c(O)c2)oc2c(OC)c(O)cc(O)c2c1=O	1000000	1.5	10 (≈ 28.9 µM)	20	2	6.6		
COc1c(-c2ccc(O)cc2)oc2cc(I)ccc2c1=O	10000	4	20 (≈ 50.7 µM)	10	10	5	<1000	20
COc1ccc(-c2oc3cccc(OC)c3c(=O)c2OC)cc1	1			100				
COc1c(-c2ccc(Cl)cc2)oc2cc(C)ccc2c1=O	1	<1000	100 (≈ 333 µM)	25				
COc1ccc(-c2oc3c(OC)c(OC)cc(O)c3c(=O)c2OC)cc1				7.5				
COc1c(O)cc2oc(-c3ccc(O)cc3)c(OC)c(=O)c2c1O [3,6-DIMETHOXY KAEMPFEROL]	100000	0.5	25 (≈ 75.7 µM)	20	1	50		
COc1c(-c2ccc(O)cc2)oc2cc(F)ccc2c1=O	1000	10	25 (≈ 87.3 µM)	10		2.5		

SMILES	Reduction factor (Enterovirus C [1])	ED99 (Enterovirus C [2]) [µg/mL]	CC50 [3] [µg/mL]	Max non-toxic dose (Enterovirus C [4]) [µg/mL]	Minimal dose (Enterovirus C [5]) [µg/mL]	selectivity ratio [6]	ED99 (Human rhinovirus sp. [7]) [µg/mL]	CyD50 (Human rhinovirus sp. [8]) [µg/mL]
COc1c(-c2ccc(O)cc2)oc2cc(Br)ccc2c1=O	10	>30	30 (≈ 86.4 µM)	30		< 1		
COc1ccc(-c2oc3cc(OC)c(OC)cc3c(=O)c2OC)cc1OC	10000			50	50			
COc1ccc2oc(-c3ccc(O)cc3)c(OC)c(=O)c2c1		25	200 (≈ 670 µM)	50		8		
Cc1ccc2c(=O)c(C)c(-c3ccc(O)cc3)oc2c1			100 (≈ 376 µM)				25	100
COc1cc(O)c2c(=O)c(OC)c(-c3ccc(O)c(O)c3)oc2c1	1000000	0.3	10 (≈ 30.3 µM)	10	0.5	33.3		
COc1ccc(-c2oc3ccc(O)cc3c(=O)c2OC)cc1	1			100				
COc1c(-c2ccc(O)cc2)oc2cc(C(C)C)ccc2c1=O				25				
COc1c(-c2ccc(O)cc2)oc2cc(O)cc(O)c2c1=O [ISOKAEMPFERIDE]	1000000	0.2	10 (≈ 33.3 µM)	10	0.25	50		
COc1c(-c2ccc(O)c(O)c2)oc2cc(O)cc(O)c2c1=O [3-O-METHYLQUERCETIN]	1000000	0.3	5 (≈ 15.8 µM)	20	0.5	16.7		
COc1cc(O)c2c(=O)c(OC)c(-c3ccc(OC)c(OC)c3)oc2c1 [RETUSIN]	1			>50				
COc1ccc(-c2oc3c(OC)c(O)cc(O)c3c(=O)c2OC)cc1	1			>10				
COc1ccc(-c2oc3cc(O)c(OC)c(O)c3c(=O)c2OC)cc1 [SANTIN]	1			100				
COc1c(-c2ccc(O)cc2)oc2c(C)cc(Cl)cc2c1=O	1	>50	50 (≈ 158 µM)	25		< 1		
COc1ccc(-c2oc3cc(OC)cc(O)c3c(=O)c2OC)cc1	1			>50				
COc1c(-c2ccc(O)cc2)oc2ccccc2c1=O	100000	6	10 (≈ 37.3 µM)	15	6	1.7		
COc1ccc(-c2oc3c(OC)c(OC)c(OC)c(O)c3c(=O)c2OC)cc1OC	10000			50	50			
COc1c(-c2ccc(O)cc2)oc2ccc(C)cc2c1=O		5	75 (≈ 266 µM)	12		15	<1000	75
